Assay results of several laboratories.
Each line is one published result; the experiments were not run side by side.

Compound	target or system	test	system	setting	measurement	value
NNC(=O)c1cn(Cc2ccccc2)c2ccc(Oc3ccccc3)cc2c1=O	Trypanosoma brucei	parasite growth, resazurin	–	72 h	EC50	0.43 µM
Cc1cc(C)c(C#N)c(NCC(=O)c2ccc(F)cc2)n1	Trypanosoma brucei	parasite growth, resazurin	–	–	EC50	> 64 µM
O=C(O)c1ccc2c(c1)nc(Nc1cccc(Cl)c1)c1ccncc12	SK-MES-1	cell growth or viability, resazurin	–	48 h	IC50	6.9 µM
Cc1cc(C)c(C#N)c(SC2COc3ccccc3C2=O)n1 (stereo not drawn)	Trypanosoma brucei	parasite growth, resazurin	–	–	EC50	51.2 µM
C=CC(=O)NC1CCN(c2ncc3ncnc(Nc4ccc(Oc5ccc6c(c5)ncn6C)c(C)c4)c3n2)CC1	DoTc2-4510	cell growth or viability	–	–	EC50	5.24 µM
Cl.N[C@@H]1CCN(c2cc(C(=O)NCC(=O)O)ccc2NC(=O)c2cc(Br)c(Br)[nH]2)C1	Enterococcus faecium	microbial growth, broth dilution	ATCC35667	–	MIC	> 32 µg/mL
N=C(N)c1ccc(OCCCCCOc2ccc(C(=N)N)cc2)cc1	Trypanosoma brucei	parasite growth, resazurin	–	72 h	EC50	0.005 µM
Cc1cc(C)c(C(N)=O)c(SCC(=O)c2ccc(Cl)cc2Cl)n1	Trypanosoma brucei	parasite growth, resazurin	RHODESIENSE	–	EC50	> 64 µM
Cc1[nH]c(C(=O)Nc2ccc(C(=O)NCC(=O)O)cc2N2CCNCC2)c(Cl)c1Cl.Cl	Enterococcus faecium	microbial growth, broth dilution	ATCC35667	–	MIC	> 32 µg/mL
Cc1cc(C)c(C#N)c(SCC(=O)c2cccc(N)c2)n1	Trypanosoma brucei	parasite growth, resazurin	–	–	EC50	> 64 µM
Nc1ccc(/C=C/C(=O)NCc2cc3cc(-c4ccc(C(=O)N5CCC(F)(F)CC5)cc4)cc(-c4ccc(F)cc4)c3o2)cn1	CFPAC-1	cell growth or viability, CCK-8	–	72 h	IC50	> 20 µM
Cc1[nH]c(C(=O)Nc2ccc(C(=O)NCc3n[nH]c(=O)o3)cc2N2CCNCC2)c(Cl)c1Cl.Cl	Enterococcus faecium	microbial growth, broth dilution	ATCC35667	–	MIC	> 32 µg/mL
Nc1ccc(/C=C/C(=O)N2CCc3c(oc4c(-c5ccc(F)cc5)cc(-c5ccc(C(=O)N6CCC(F)(F)CC6)nn5)cc34)C2)cn1	CFPAC-1	cell growth or viability, CCK-8	–	72 h	IC50	> 20 µM
Cc1cc(C)c(C#N)c(SCC(=O)c2ccccn2)n1	Trypanosoma brucei	parasite growth, resazurin	–	–	EC50	> 64 µM
Cc1[nH]c(C(=O)Nc2ccc(C(=O)NCC(=O)O)cc2N2CC[C@H](N)C2)c(Cl)c1Cl.Cl	Enterococcus faecium	microbial growth, broth dilution	ATCC35667	–	MIC	> 32 µg/mL
